Measurements: ChEMBL document CHEMBL1138866, “Antitubercular nucleosides that inhibit siderophore biosynthesis: SAR of the glycosyl domain” (J Med Chem, 2006)
In brackets after ≈: the same amount, converted by molar mass.

How the values were obtained:
[1] = target: T1, Salicyl-AMP ligase / salicyl-S-ArCP synthetase (Mycobacterium tuberculosis, UniProt P71716); assay: Inhibition of Mycobacterium tuberculosis MbtA by [32P]PPi-ATP exchange assay; conditions: read-out: Ki app
T1 sequence (P71716 whole entry): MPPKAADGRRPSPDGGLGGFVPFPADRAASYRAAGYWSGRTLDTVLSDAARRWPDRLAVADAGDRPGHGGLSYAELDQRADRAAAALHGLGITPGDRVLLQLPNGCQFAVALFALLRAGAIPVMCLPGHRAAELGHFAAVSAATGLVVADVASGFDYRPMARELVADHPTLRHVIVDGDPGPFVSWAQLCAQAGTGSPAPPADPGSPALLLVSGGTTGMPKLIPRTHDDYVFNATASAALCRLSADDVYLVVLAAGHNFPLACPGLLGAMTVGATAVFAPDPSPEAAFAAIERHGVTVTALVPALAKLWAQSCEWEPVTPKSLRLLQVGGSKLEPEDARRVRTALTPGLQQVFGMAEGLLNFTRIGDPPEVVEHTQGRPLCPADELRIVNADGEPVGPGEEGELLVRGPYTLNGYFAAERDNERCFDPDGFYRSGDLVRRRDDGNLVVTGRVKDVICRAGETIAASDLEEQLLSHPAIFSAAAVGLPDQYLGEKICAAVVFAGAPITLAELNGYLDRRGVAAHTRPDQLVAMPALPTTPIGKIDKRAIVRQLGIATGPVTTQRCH
How it was run: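 Native MbtA (His6-SUMO tag removed), 7 nM, with 250 μM salicylic acid, 10 mM ATP and 1 mM PPi in 75 mM Tris-HCl pH 7.5, 10 mM MgCl2, 2 mM DTT. Inhibitor in DMSO preincubated 10 min at 23 °C, then [32P]PPi added and run 20 min at 37 °C. Charcoal-bound γ-[32P]ATP counted; duplicate data fit to Morrison equation ([E] 7.0 nM) for KIapp.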

[2] = test system: Yersinia pseudotuberculosis; assay: Inhibitory activity against Yersinia pseudotuberculosis ATCC 6902; type: functional
How it was run: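 Broth microdilution in triplicate in desferrated BHI (Chelex-treated plus 200 μM 2,2′-dipyridyl), with or without 150 μM FeCl3 for iron-rich conditions. Initial density 10^3–10^4 cells/well, compounds up to 100 μM, 1% DMSO control. Grown 24 h at 37 °C with shaking; OD600 read; MIC99.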

[3] = test system: Mycobacterium tuberculosis; assay: Antitubercular activity against Mycobacterium tuberculosis H37Rv; type: functional
How it was run: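 Broth microdilution in iron-deficient GAST, in quadruplicate, with drugs from DMSO stocks and DMSO-treated control wells. Initial density 10^4–10^5 cells/assay, 37 °C, OD620 read at 10 and 14 days. MIC99 is the concentration giving complete growth inhibition.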

Row | SMILES | Ki [1] [nM] | MIC99 [2] [µM] | MIC99 [3] [µM]
1 | Nc1ncnc2ncn(COCCOS(=O)(=O)NC(=O)c3ccccc3O)c12 | 16700 | > 100 | > 200
2 | Nc1ncnc2ncn([C@@H]3C[C@H](COS(=O)(=O)NC(=O)c4ccccc4O)[C@@H](O)[C@H]3O)c12 | 2.3 | > 100 | 1.56 (≈ 0.725 µg/mL)
3 | Nc1ncnc2ncn([C@@H]3O[C@H](COS(=O)(=O)NC(=O)c4ccccc4O)C[C@H]3O)c12 | 3.2 | 80 (≈ 36 µg/mL) | 1.56 (≈ 0.703 µg/mL)
4 | NNC(=O)c1ccncc1 [ISONIAZID] | – | – | 0.18 (≈ 0.0247 µg/mL)
5 | Nc1ncnc2ncn([C@H]3C[C@H](O)[C@@H](COS(=O)(=O)NC(=O)c4ccccc4O)O3)c12 | 3.5 | – | –
6 | Nc1ncnc2ncn([C@@H]3O[C@H](COS(=O)(=O)NC(=O)c4ccccc4O)[C@@H](O)[C@H]3O)c12 | – | 20 (≈ 9.33 µg/mL) | 0.29 (≈ 0.135 µg/mL)
7 | Nc1ncnc2ncn([C@H]3CC[C@@H](COS(=O)(=O)NC(=O)c4ccccc4O)C3)c12 | 61 | – | > 200
8 | Nc1ncnc2ncn([C@H]3C=C[C@@H](COS(=O)(=O)NC(=O)c4ccccc4O)C3)c12 | 830 | > 100 | > 200
9 | Nc1ncnc2ncn([C@@H]3O[C@H](CNS(=O)(=O)NC(=O)c4ccccc4O)[C@@H](O)[C@H]3O)c12 | 3.7 | – | 0.19 (≈ 0.0884 µg/mL)
